The results in this text go back to ChEMBL document CHEMBL1145237, “Amide derivatives of 9,11-seco-estra-1,3,5(10)-trien-11-oic acid as modified orally active estrogen agonists with moderate antagonistic activity” (Bioorg Med Chem Lett, 2005).

In assay [1] the target is T1, Estrogen receptor (Rattus norvegicus) (UniProt P06211+Q62986).
In assay [2] the target is T1, Estrogen receptor (Rattus norvegicus). Description: Estrogenic activity as percent gain in rat uterine weight at 10 mg/kg/day. Type of assay: functional, organism-based. The method, boiled down: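 Immature female rats were dosed orally once daily on days 28–30 of age at 10 mg/kg, with a vehicle-only control group. At autopsy on day 31, 24 h after the last dose, vaginal opening and vaginal-smear cornification were scored, and the blotted uterus was weighed fresh. Uterine gain was expressed as percent of vehicle control, as mean ± SEM of at least six observations per group.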

The target is the same in assay [3]. Description: Relative binding affinity for immature rat cytosolic estrogen receptor. Type of assay: protein assay. In a few lines:
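Rat uterine cytosol receptor (20–21-day-old animals, pH 7.4 Tris-EDTA buffer) was incubated in triplicate for 18 h at 4 °C with fixed [3H]-estradiol and graded competitor concentrations, with DMF ≤5% final. Bound ligand was separated with dextran-coated charcoal and counted. Percent bound versus log concentration was plotted, and the 50%-inhibition concentration was compared with that of estradiol to give RBA.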

Assay [4] shares this target. Briefly: Estrogenic activity in rat uterine weight assay. It is filed as functional.
The species entered for a further assay is Rattus norvegicus. Briefly: Percent inhibition of ethynylestradiol-induced uterine weight gain in ovariectomized immature rats. Set-up: concentration or dose not given beside the values. Conditions: concentration not given here.

Structures are written as SMILES.

By inhibition is commonly meant the share of the control response that was lost under treatment. `CCCNC(=O)C[C@@]1(C)C(C2CCc3cc(OC)ccc3C2)CC[C@@H]1OC(C)=O` (stereo not given in full): the Weight in assay [1] was 67.2 mg; in assay [4], 18.7 mg. The molecule further registered a Gain in assay [2] of 6.63%. This molecule also gave an RBA in assay [3] of less than 0.001%. Further, the inhibition in the assay filed under Rattus norvegicus came out at 26.1%.

Regarding `COc1ccc(NC(=O)C[C@@]2(C)C(C3CCc4cc(OC)ccc4C3)CC[C@@H]2OC(C)=O)cc1` (stereo not given in full), the figures for the Weight in assay [1] and in assay [4] were 77.5 mg and 70.7 mg, respectively. For the same molecule, in assay [2], the Gain worked out at 282%. Also, the RBA in assay [3] was less than 0.001%. Further, in the assay filed under Rattus norvegicus, the inhibition came to 20.2%.

For `COc1cccc(NC(=O)C[C@@]2(C)C(C3CCc4cc(OC)ccc4C3)CC[C@@H]2OC(C)=O)c1` (stereo not given in full), the Weight in assay [1] was 86 mg; in assay [4], 84.9 mg. The molecule also yielded a Gain in assay [2] of 428%. This molecule also came in with an RBA in assay [3] of less than 0.001%. The inhibition in the assay listed under Rattus norvegicus turned out to be 15.6%.

Turning to `COc1ccc2c(c1)CCC(C1CC[C@H](OC(C)=O)[C@@]1(C)CC(=O)NCc1ccccc1)C2` (stereo not given in full), the values for the Weight in assay [1] and in assay [4] were 87.7 mg and 74.4 mg, respectively. Also, in assay [2], the Gain worked out at 362%. In addition, in assay [3], the RBA is less than 0.001%. In the assay listed under Rattus norvegicus, this molecule displayed an inhibition of 14%.

In the case of `COc1ccc2c(c1)CCC(C1CC[C@H](OC(C)=O)[C@@]1(C)CC(=O)Nc1ccccc1)C2` (stereo not given in full), the Weight was found to be 69 mg in assay [1] and 18 mg in assay [4]. The molecule further came in with a Gain in assay [2] of 2.91%. This molecule yielded an RBA in assay [3] of less than 0.001%. Further, in the assay listed under Rattus norvegicus, the inhibition was 11.5%.

For the molecule `CCCCNC(=O)C[C@@]1(C)C(C2CCc3cc(OC)ccc3C2)CC[C@@H]1OC(C)=O` (stereo not given in full), the Weight in assay [1] is 70.9 mg; in assay [4], 40.7 mg. Moreover, the Gain in assay [2] was 133%. The molecule further displayed an RBA in assay [3] of less than 0.001%. The molecule further yielded an inhibition in the assay listed under Rattus norvegicus of 22.1%.

As for `CCCCCNC(=O)C[C@@]1(C)C(C2CCc3cc(OC)ccc3C2)CC[C@@H]1OC(C)=O` (stereo not given in full), the Weight in assay [1] was 75.3 mg; in assay [4], 23.7 mg. The same molecule displayed a Gain in assay [2] of 35.2%. Further, the RBA in assay [3] is less than 0.001%. The inhibition in the assay listed under Rattus norvegicus came to 17.2%.

With `COc1ccc2c(c1)CCC(C1CC[C@H](OC(C)=O)[C@@]1(C)CC(=O)NCCc1ccccc1)C2` (stereo not given in full), the figures for the Weight in assay [1] and in assay [4] were 73 mg and 19 mg, respectively. In addition, in assay [2], the Gain came to 8.57%. In addition, the RBA in assay [3] is less than 0.001%. This molecule displayed an inhibition in the assay filed under Rattus norvegicus of 6.41%.

In the case of `CCCCCCCCCCCCNC(=O)C[C@@]1(C)C(C2CCc3cc(OC)ccc3C2)CC[C@@H]1OC(C)=O` (stereo not given in full), the values for the Weight in assay [1] and in assay [4] were 90 mg and 82.4 mg, respectively. Further, the Gain in assay [2] amounted to 412%. In assay [3], this molecule gave an RBA of less than 0.001%. This molecule came in with an inhibition in the assay listed under Rattus norvegicus of 11.7%.

On to `CCCCCCCCNC(=O)C[C@@]1(C)C(C2CCc3cc(OC)ccc3C2)CC[C@@H]1OC(C)=O` (stereo not given in full), for which the Weight in assay [1] came out at 95.9 mg; in assay [4], 87 mg. Moreover, in assay [2], the Gain stood at 441%. In addition, the RBA in assay [3] is less than 0.001%. The inhibition in the assay filed under Rattus norvegicus worked out at 5.98%.

Consider `COc1ccc2c(c1)CCC(C1CC[C@H](OC(C)=O)[C@@]1(C)CC(=O)NCCCc1ccccc1)C2` (stereo not given in full), for which the Weight was 83.6 mg in assay [1] and 74.3 mg in assay [4]. Further, the Gain in assay [2] turned out to be 422%. The same molecule displayed an RBA in assay [3] of less than 0.001%. The inhibition in the assay listed under Rattus norvegicus worked out at 10%.
